Measured values: ChEMBL document CHEMBL1811752, “Synthesis and pharmacological characterization of bicyclic triple reuptake inhibitor 3-aryl octahydrocyclopenta[c]pyrrole analogues” (J Med Chem, 2011)

How the values were obtained:
[1] = molecular target: Sodium-dependent noradrenaline transporter (Homo sapiens, UniProt P23975); assay: Inhibition of norepinephrine reuptake at NET expressed in MDCK cells; type: cell-based
Plasma [2] = assay: Plasma concentration in mouse assessed as (3aS,6aR)-3a-(3,4-dichlorophenyl)octahydrocyclopenta[c]pyrrole level at 30 mg/kg, po; type: ADME, organism-based; parameters: dose 30 mg/kg, route oral; details: in vivo
Outline: (§1)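 Male mice dosed orally at 3, 10 or 30 mg/kg in 5% transcutol/saline, 60 min before the tail suspension test. Terminal whole brain (ng/g) and plasma (ng/mL) samples taken from the test animals. Brain/plasma ratio derived from these levels.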

Cytochrome P450 3A4 = Cytochrome P450 3A4 (Homo sapiens, UniProt P08684); assay: Inhibition of CYP3A4 in human liver microsomes by LC-MS/MS analysis; type: ADME, Microsome
Sequence of Cytochrome P450 3A4 (P08684 whole entry, canonical isoform): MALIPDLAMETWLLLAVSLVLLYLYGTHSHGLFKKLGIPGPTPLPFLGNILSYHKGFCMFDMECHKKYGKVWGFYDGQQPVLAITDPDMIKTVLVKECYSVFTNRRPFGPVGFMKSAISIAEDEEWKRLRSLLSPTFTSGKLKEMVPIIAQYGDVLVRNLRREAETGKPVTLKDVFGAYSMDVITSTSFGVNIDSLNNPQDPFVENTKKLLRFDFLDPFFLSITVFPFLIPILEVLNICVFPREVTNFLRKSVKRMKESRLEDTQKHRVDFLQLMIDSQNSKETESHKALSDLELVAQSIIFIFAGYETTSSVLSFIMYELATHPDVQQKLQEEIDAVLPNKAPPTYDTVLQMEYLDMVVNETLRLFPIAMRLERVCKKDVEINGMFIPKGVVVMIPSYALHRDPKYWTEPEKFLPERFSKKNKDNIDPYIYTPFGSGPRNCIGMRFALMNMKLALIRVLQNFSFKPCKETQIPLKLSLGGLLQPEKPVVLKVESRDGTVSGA
Outline: (§2)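 Human liver microsomes incubated with isoform-specific substrates and compound, typically 0.1–25 μM. Metabolite formation read by LC-MS/MS, […]. IC50 calculated from the decrease in metabolite formation relative to vehicle control.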

Brain [3] = assay: Drug level in mouse brain assessed as (3aS,6aR)-3a-(3,4-dichlorophenyl)octahydrocyclopenta[c]pyrrole level at 10 mg/kg, po; type: ADME, organism-based; parameters: dose 10 mg/kg, route oral; details: in vivo; outline: as §1
Brain [4] = assay: Drug level in mouse brain assessed as (3aS,6aR)-3a-(3,4-dichlorophenyl)octahydrocyclopenta[c]pyrrole level at 30 mg/kg, po; type: ADME, organism-based; parameters: dose 30 mg/kg, route oral; details: in vivo; outline: as §1
[5] = molecular target: Sodium-dependent dopamine transporter (Homo sapiens, UniProt Q01959); assay: Inhibition of dopamine reuptake at DAT expressed in CHO-K1 cells; type: cell-based
Sequence of Sodium-dependent dopamine transporter (Q01959 whole entry): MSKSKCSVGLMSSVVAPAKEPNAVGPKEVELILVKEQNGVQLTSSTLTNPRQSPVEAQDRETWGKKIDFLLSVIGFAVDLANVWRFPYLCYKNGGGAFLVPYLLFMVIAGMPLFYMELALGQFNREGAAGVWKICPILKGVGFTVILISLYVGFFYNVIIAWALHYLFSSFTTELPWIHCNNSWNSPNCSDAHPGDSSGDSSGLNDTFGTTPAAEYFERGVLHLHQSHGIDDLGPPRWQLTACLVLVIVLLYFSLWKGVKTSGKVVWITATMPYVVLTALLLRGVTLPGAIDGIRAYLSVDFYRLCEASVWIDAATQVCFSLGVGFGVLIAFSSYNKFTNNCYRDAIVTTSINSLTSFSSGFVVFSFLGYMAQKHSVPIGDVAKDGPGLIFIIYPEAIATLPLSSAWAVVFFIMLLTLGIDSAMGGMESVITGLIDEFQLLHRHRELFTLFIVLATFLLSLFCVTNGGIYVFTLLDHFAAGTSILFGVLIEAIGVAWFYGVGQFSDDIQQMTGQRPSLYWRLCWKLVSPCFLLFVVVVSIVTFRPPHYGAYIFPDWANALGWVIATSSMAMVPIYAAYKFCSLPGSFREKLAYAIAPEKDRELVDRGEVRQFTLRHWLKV

Plasma [6] = assay: Plasma concentration in mouse at 3 mg/kg, po; type: ADME, organism-based; parameters: dose 3 mg/kg, route oral; details: in vivo; outline: as §1
Cytochrome P450 2D6 = Cytochrome P450 2D6 (Homo sapiens, UniProt P10635); assay: Inhibition of CYP2D6 in human liver microsomes by LC-MS/MS analysis; type: ADME, Microsome; outline: as §2
Sequence of Cytochrome P450 2D6 (P10635 whole entry): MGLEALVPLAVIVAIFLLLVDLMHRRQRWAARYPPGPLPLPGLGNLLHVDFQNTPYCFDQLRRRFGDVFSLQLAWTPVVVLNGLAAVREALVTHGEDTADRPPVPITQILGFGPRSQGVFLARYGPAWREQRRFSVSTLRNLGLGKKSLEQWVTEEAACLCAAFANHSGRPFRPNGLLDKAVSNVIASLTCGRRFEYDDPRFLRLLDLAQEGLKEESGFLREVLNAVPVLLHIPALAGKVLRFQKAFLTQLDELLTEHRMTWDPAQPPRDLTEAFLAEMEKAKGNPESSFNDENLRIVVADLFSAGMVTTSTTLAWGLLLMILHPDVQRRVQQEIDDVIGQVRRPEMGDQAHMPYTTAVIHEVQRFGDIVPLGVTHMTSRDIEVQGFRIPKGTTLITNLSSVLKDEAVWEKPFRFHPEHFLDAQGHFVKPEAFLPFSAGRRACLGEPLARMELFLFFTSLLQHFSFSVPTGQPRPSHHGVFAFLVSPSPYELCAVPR

Mus musculus [7] = assay: Antidepressant activity in mouse assessed as reduction of immobility time at 100 mg/kg, po after 60 mins by tail suspension test relative to control; type: functional; parameters: scale not given: the % may be the effect or the level left
Outline: (§3)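 Mouse tail suspension test, male mice (10–12 per group, blind). Single oral dose in 5% transcutol in saline, 60 min pretreatment. Immobility recorded automatically for 5 min. Compared with vehicle group. Desipramine 100 mg/kg PO used as reference. One-way ANOVA with Dunnett's post test, p < 0.05.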

[8] = molecular target: Sodium-dependent serotonin transporter (Homo sapiens, UniProt P31645); assay: Inhibition of serotonin reuptake at SERT expressed in HEK293 cells; type: cell-based
Sequence of Sodium-dependent serotonin transporter (P31645 whole entry): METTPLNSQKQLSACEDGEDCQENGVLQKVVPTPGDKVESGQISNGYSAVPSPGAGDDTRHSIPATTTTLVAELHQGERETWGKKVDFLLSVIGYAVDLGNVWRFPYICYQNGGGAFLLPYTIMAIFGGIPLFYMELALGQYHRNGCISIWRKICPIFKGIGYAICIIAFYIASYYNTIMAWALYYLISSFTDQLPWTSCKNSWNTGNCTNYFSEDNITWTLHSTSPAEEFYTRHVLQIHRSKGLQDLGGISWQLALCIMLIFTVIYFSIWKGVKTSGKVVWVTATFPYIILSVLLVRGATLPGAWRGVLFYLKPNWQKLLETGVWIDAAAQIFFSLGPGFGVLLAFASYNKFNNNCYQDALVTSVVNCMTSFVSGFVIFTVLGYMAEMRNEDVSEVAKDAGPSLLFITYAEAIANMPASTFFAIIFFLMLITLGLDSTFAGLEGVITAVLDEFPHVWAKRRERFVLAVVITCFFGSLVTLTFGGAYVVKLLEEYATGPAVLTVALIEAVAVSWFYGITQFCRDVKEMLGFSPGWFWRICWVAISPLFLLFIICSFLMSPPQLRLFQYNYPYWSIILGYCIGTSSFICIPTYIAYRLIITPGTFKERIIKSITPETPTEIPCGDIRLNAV

Cytochrome P450 2C19 = Cytochrome P450 2C19 (Homo sapiens, UniProt P33261); assay: Inhibition of CYP2C19 in human liver microsomes by LC-MS/MS analysis; type: ADME, Microsome; outline: as §2
Sequence of Cytochrome P450 2C19 (P33261 whole entry): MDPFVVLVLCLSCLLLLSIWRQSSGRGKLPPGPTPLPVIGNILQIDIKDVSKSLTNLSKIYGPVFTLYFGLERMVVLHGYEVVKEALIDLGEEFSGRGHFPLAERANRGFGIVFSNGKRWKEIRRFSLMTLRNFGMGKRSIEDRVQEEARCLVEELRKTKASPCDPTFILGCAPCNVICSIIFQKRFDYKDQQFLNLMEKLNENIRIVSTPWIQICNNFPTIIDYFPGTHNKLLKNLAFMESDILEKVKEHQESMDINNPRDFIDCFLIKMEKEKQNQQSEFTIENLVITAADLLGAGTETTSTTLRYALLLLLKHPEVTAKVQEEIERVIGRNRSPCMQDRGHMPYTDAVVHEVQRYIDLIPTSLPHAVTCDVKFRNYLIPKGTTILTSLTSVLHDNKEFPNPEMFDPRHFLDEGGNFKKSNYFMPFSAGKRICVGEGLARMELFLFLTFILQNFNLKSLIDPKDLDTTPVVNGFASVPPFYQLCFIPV

Plasma [9] = assay: Plasma concentration in mouse assessed as (3aS,6aR)-3a-(3,4-dichlorophenyl)octahydrocyclopenta[c]pyrrole level at 10 mg/kg, po; type: ADME, organism-based; parameters: dose 10 mg/kg, route oral; details: in vivo; outline: as §1
Mus musculus [10] = assay: Antidepressant activity in mouse assessed as reduction of immobility time at 10 mg/kg, po after 60 mins by tail suspension test relative to control; type: functional; parameters: scale not given: the % may be the effect or the level left; outline: as §3
Brain [11] = assay: Drug level in mouse brain assessed as (3aS,6aR)-3a-(3,4-dichlorophenyl)octahydrocyclopenta[c]pyrrole level at 3 mg/kg, po; type: ADME, organism-based; parameters: dose 3 mg/kg, route oral; details: in vivo; outline: as §1
[12] = Half life in human liver microsomes at 3 uM by LC-MS/MS analysis; type: ADME, Microsome
Outline: (§4)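 Human or mouse liver microsomes (0.5 mg/mL) incubated with 3 μM compound at 37 °C. Reaction started with NADPH and stopped with methanol containing internal standard. Loss of compound followed over 45 min by LC-MS/MS. Peak area ratio to internal standard plotted against time and the slope of the line taken.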

Plasma [13] = assay: Plasma concentration in mouse at 30 mg/kg, po; type: ADME, organism-based; parameters: dose 30 mg/kg, route oral; details: in vivo; outline: as §1
[14] = Ratio of drug level in brain to plasma in po dosed mouse; type: ADME, organism-based; details: brain and plasma, read-out: BPR; outline: as §1
Brain [15] = assay: Drug level in mouse brain at 3 mg/kg, po; type: ADME, organism-based; parameters: dose 3 mg/kg, route oral; details: in vivo; outline: as §1
Cytochrome P450 2C9 = Cytochrome P450 2C9 (Homo sapiens, UniProt P11712); assay: Inhibition of CYP2C9 in human liver microsomes by LC-MS/MS analysis; type: ADME, Microsome; outline: as §2
Sequence of Cytochrome P450 2C9 (P11712 whole entry): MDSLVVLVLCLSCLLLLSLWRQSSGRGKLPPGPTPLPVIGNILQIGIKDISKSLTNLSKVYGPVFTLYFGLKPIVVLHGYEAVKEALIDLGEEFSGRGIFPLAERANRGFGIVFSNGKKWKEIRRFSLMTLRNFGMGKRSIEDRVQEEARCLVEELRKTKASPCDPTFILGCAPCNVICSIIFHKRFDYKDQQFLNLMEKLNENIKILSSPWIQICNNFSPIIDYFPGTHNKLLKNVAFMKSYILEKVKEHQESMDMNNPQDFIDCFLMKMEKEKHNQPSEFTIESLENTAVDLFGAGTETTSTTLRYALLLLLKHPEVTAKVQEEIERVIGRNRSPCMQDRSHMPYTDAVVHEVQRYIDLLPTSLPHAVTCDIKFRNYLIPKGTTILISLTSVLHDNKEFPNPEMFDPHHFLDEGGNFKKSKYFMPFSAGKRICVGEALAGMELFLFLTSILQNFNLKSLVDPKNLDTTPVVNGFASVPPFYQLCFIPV

CYP1A = molecular target: T1, CYP1A (Homo sapiens, UniProt P04798+P05177); assay: Inhibition of CYP1A in human liver microsomes by LC-MS/MS analysis; type: ADME, Microsome; outline: as §2
T1 sequence (P04798 whole entry): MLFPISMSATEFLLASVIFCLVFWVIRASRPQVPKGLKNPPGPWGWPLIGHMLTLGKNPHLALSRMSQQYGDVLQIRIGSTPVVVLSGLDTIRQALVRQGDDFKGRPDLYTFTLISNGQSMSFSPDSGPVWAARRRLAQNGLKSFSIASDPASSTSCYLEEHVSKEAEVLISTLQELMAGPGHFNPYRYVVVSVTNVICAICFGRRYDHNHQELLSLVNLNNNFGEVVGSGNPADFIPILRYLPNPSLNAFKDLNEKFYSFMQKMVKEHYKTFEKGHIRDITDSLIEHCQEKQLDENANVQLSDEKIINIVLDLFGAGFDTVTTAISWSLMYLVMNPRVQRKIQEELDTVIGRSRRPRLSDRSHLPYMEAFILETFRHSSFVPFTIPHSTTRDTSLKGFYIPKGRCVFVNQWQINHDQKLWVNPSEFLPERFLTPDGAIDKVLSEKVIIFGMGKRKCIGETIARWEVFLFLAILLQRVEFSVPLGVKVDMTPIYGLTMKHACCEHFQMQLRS
T1 sequence (P05177 whole entry): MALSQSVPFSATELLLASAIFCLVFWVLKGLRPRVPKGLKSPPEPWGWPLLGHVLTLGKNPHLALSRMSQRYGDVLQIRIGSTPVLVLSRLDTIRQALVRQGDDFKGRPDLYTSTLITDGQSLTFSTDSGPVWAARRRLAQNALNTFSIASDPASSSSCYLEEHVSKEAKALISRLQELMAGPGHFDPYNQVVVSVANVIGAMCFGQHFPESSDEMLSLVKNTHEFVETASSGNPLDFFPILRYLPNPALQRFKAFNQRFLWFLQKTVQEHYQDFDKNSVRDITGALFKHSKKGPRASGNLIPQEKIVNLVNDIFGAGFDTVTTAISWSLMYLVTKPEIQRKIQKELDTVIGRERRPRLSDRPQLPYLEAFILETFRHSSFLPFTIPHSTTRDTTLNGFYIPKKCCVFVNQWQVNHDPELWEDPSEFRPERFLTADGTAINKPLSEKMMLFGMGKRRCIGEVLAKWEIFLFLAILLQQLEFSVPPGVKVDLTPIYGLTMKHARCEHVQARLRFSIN

Brain [16] = assay: Drug level in mouse brain at 30 mg/kg, po; type: ADME, organism-based; parameters: dose 30 mg/kg, route oral; details: in vivo; outline: as §1
Mus musculus [17] = assay: Antidepressant activity in mouse assessed as reduction of immobility time at 30 mg/kg, po after 60 mins by tail suspension test relative to control; type: functional; parameters: scale not given: the % may be the effect or the level left; outline: as §3
[18] = Half life in mouse liver microsomes at 3 uM by LC-MS/MS analysis; type: ADME, Microsome; outline: as §4
Plasma [19] = assay: Plasma concentration in mouse at 10 mg/kg, po; type: ADME, organism-based; parameters: dose 10 mg/kg, route oral; details: in vivo; outline: as §1
Plasma [20] = assay: Plasma concentration in mouse assessed as (3aS,6aR)-3a-(3,4-dichlorophenyl)octahydrocyclopenta[c]pyrrole level at 3 mg/kg, po; type: ADME, organism-based; parameters: dose 3 mg/kg, route oral; details: in vivo; outline: as §1
Mus musculus [21] = assay: Antidepressant activity in po dosed mouse assessed as reduction of immobility time after 60 mins by tail suspension test; type: functional, organism-based; outline: as §3
Brain [22] = assay: Drug level in mouse brain at 10 mg/kg, po; type: ADME, organism-based; parameters: dose 10 mg/kg, route oral; details: in vivo; outline: as §1
Mus musculus [23] = assay: Toxicity in mouse assessed as increase of spontaneous locomotor activity at 10 to 30 mg/kg, po measured for 5 mins; type: organism-based; parameters: dose 10-30 mg/kg, route oral; details: in vivo
[24] = Ratio of drug level in brain to plasma in mouse at 30 mg/kg, po; type: ADME, organism-based; parameters: dose 30 mg/kg, route oral; details: brain and plasma, read-out: BPR; outline: as §1
[25] = Plasma protein binding in mouse; type: ADME, cell-free; details: read-out: PPB (converted)
Outline: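 Protein binding measured with mouse plasma protein.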

Sequence of Sodium-dependent noradrenaline transporter (P23975 whole entry): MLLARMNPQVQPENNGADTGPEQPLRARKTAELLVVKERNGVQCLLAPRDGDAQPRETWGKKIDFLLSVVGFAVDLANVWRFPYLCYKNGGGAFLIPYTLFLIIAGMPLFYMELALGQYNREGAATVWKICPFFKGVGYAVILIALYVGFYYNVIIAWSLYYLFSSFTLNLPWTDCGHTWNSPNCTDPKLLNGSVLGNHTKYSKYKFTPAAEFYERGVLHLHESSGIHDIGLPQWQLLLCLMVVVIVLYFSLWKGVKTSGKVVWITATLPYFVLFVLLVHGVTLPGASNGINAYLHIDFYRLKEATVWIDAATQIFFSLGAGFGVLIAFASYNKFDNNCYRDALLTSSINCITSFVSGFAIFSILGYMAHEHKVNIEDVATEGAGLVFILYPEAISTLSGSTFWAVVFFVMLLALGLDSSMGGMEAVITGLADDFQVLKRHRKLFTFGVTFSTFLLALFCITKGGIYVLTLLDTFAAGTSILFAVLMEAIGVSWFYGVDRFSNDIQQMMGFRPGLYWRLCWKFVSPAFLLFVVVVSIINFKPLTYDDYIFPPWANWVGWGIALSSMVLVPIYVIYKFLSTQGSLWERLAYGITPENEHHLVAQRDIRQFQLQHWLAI

For CN1C[C@H]2CCC[C@@]2(c2ccc(Cl)c(Cl)c2)C1, the IC50 [1] was 0.0224 µM, the Cp (Plasma [2]) was 537 ng/mL and the IC50 (Cytochrome P450 3A4) was > 25 µM. It also gave a Drug uptake (Brain [3]) of 4762 ng/g, a Drug uptake (Brain [4]) of 11433 ng/g and an IC50 [5] of 0.148 µM. For the same molecule, the Cp (Plasma [6]) was 2 ng/mL, the IC50 (Cytochrome P450 2D6) was 5.21 µM and the Activity (Mus musculus [7]) was 26%. For the same molecule, the IC50 [8] was 0.00363 µM, the IC50 (Cytochrome P450 2C19) was 7.22 µM and the Cp (Plasma [9]) was 211 ng/mL. It also gave an Activity (Mus musculus [10]) of 25%, a Drug uptake (Brain [11]) of 1531 ng/g and a half-life at 3 µM [12] of 37 min. For the same molecule, the Cp (Plasma [13]) was 30 ng/mL, the Kp [14] was 2 and the Drug uptake (Brain [15]) was 34 ng/g. The IC50 (Cytochrome P450 2C9) was > 25 µM, the IC50 (CYP1A) was > 25 µM and the Drug uptake (Brain [16]) was 507 ng/g. It also gave an Activity (Mus musculus [17]) of 31%, a half-life at 3 µM [18] of 27 min and a Cp (Plasma [19]) of 7 ng/mL. The Cp (Plasma [20]) was 69 ng/mL, the Activity (Mus musculus [21]) was “Dose-dependent effect” and the Drug uptake (Brain [22]) was 113 ng/g.

In the case of Cl.Clc1ccc([C@@]23CCC[C@@H]2CNC3)cc1Cl, the Cp (Plasma [6]) is reported as 69 ng/mL, the Activity (Mus musculus [23]) is reported as “Non-toxic” and the Activity (Mus musculus [7]) is reported as 25%. It also gave an Activity (Mus musculus [10]) of 29%, a Cp (Plasma [13]) of 569 ng/mL and a Drug uptake (Brain [15]) of 1747 ng/g. The Kp [24] was 30, the Drug uptake (Brain [16]) was 14050 ng/g and the Activity (Mus musculus [17]) was 42%. It also gave a fraction unbound [25] of 0.04, a Cp (Plasma [19]) of 214 ng/mL and a Drug uptake (Brain [22]) of 5950 ng/g.

With Clc1ccc([C@@]23CCC[C@@H]2CNC3)cc1Cl the Activity (Mus musculus [21]) was “Dose-dependent effect”.
